Measured values reported in ChEMBL document CHEMBL1127783, “Sugar-linked dithiocarbamates as modulators of metabolic and genotoxic properties of N-nitroso compounds” (J Med Chem, 1994).
Where “and” joins values, the source holds several entries; their conditions need not be identical. Identical values can stand only once.

Columns and labels:
Rattus norvegicus [1] = experiment: Tested for steady state volume of distribution (Vss) after intravenous bolus administration of 100 mg/kg in rat 1; format: ADME, organism-based; parameters: dose 100 mg/kg, route intravenous; conditions: in vivo
Outline: (§1)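 Rats (two per compound) were catheterised in the jugular vein under chloral hydrate. A 100 mg/kg iv bolus was given through the catheter, followed by a saline rinse. Serial blood samples (250–300 μL) were collected into heparinized tubes and centrifuged for plasma. Each rat's plasma concentration–time data were fitted by nonlinear regression to a compartment model to derive AUC, MRT, CL, Vss and phase half-lives. Body weight was recorded for each rat.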

[2] = Tested for half life beta after intravenous bolus administration of 100 mg/kg in rat 2; format: ADME, organism-based; parameters: dose 100 mg/kg, route intravenous; conditions: in vivo, read-out: T1/2 beta; outline: as §1
Rattus norvegicus [3] = experiment: Tested for cumulative urinary excretion following intravenous bolus dose of 100 mg/kg in rat at 8-24 h; format: functional, Urine
Outline: (§2)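 Rats (five per group) were given a single 100 mg/kg dose ip or as an iv bolus. Each was housed alone in a metabolism cage, and urine was collected over 0–8 h and 8–24 h. Parent compound and the monosaccharide-linked metabolite in urine were quantified and reported as cumulative % of dose, mean ± SD.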

Rattus norvegicus [4] = species on record: Rattus norvegicus; experiment: Tested in vitro for N-nitrosodimethylamine (NDMA) demethylase activity at 0.5 mM for 2 mM concentration of formaldehyde; format: functional
Outline: (§3)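 Liver microsomal fraction from untreated male Sprague–Dawley rats with NADPH-generating system. NDMA substrate 0.1–1 mM; test compound 2–20 mM or DDTC 2 mM added. Formaldehyde and acetaldehyde formed measured as (2,4-dinitrophenyl)hydrazones. Mean ± SD of three separate experiments.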

Rattus norvegicus [5] = experiment: Tested for cumulative urinary excretion following intravenous bolus dose of 100 mg/kg in rat at 0-8 h; format: functional, Urine; outline: as §2
Rattus norvegicus [6] = species on record: Rattus norvegicus; experiment: Tested in vitro for N-nitrosodimethylamine (NDMA) demethylase activity at 0.1 mM for 0 mM concentration of acetaldehyde; format: functional; outline: as §3
Rattus norvegicus [7] = experiment: Tested for cumulative urinary excretion following intraperitoneal dose of 100 mg/kg in rat at 0-8 hr was recovered; format: functional, Urine; outline: as §2
Rattus norvegicus [8] = experiment: Tested for mean residence time (MRT) after intravenous bolus administration of 100 mg/kg in rat 1; format: ADME, organism-based; parameters: dose 100 mg/kg, route intravenous; conditions: in vivo; outline: as §1
Rattus norvegicus [9] = species on record: Rattus norvegicus; experiment: Tested in vitro for N-nitrosodimethylamine (NDMA) demethylase activity at 2 mM for 5 mM concentration of acetaldehyde; format: functional; outline: as §3
Rattus norvegicus [10] = species on record: Rattus norvegicus; experiment: Tested in vitro for N-nitrosodimethylamine (NDMA) demethylase activity at 2 mM for 0 mM concentration of acetaldehyde; format: functional; outline: as §3
[11] = Tested for half -life alpha after intravenous bolus administration of 100 mg/kg in rat 1; format: ADME, organism-based; parameters: dose 100 mg/kg, route intravenous; conditions: in vivo, read-out: T1/2 alpha; outline: as §1
Rattus norvegicus [12] = experiment: Tested for mean residence time (MRT) after intravenous bolus administration of 100 mg/kg in rat 2; format: ADME, organism-based; parameters: dose 100 mg/kg, route intravenous; conditions: in vivo; outline: as §1
Rattus norvegicus [13] = experiment: Tested for body weight after intravenous bolus administration of 100 mg/kg in rat 2; format: ADME, organism-based; parameters: dose 100 mg/kg, route intravenous; conditions: in vivo; outline: as §1
[14] = Tested for the half life period in beta glucosidase at pH of 7.4; 6-12 days; format: ADME; conditions: pH 7.4
Rattus norvegicus [15] = experiment: Tested ex vivo for analysis of DNA single-strand breaks in primary rat hepatocyte by oral treatment of NDEA during second gavage, 2 hr after first gavage.; format: functional
Outline: (§4)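 Fasted rats given a first gavage of 0.5 mmol/kg test agent or saline, then NDEA (1.4 mg/kg) or saline by a second gavage 2 h later, both in 10 mL NaCl/kg. At 1 h after the second gavage, hepatocytes were isolated by two-step in situ perfusion under metophane anaesthesia. Alkaline filter elution: 1.5 × 10⁶ cells/filter, lysis at pH 10 with SDS/proteinase K, ten elution fractions, DNA measured by Hoechst 33258 fluorescence. Readout is control minus treated % DNA retained on filter; n = 6.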

Rattus norvegicus [16] = experiment: Tested ex vivo for analysis of DNA single-strand breaks in primary rat hepatocyte by oral treatment of NDEA during first gavage; format: functional
Rattus norvegicus [17] = species on record: Rattus norvegicus; experiment: Tested in vitro for N-nitrosodimethylamine (NDMA) demethylase activity at 2 mM for 2 mM concentration of acetaldehyde; format: functional; outline: as §3
Rattus norvegicus [18] = experiment: Tested for body weight after intravenous bolus administration of 100 mg/kg in rat 1; format: ADME, organism-based; parameters: dose 100 mg/kg, route intravenous; conditions: in vivo; outline: as §1
Rattus norvegicus [19] = species on record: Rattus norvegicus; experiment: Tested in vitro for N-nitrosodimethylamine (NDMA) demethylase activity at 0.1 mM for 2 mM concentration of formaldehyde; format: functional; outline: as §3
Rattus norvegicus [20] = experiment: Tested ex vivo for analysis of DNA single-strand breaks in primary rat hepatocyte by oral treatment of NaCl during second gavage, 2 hr after first gavage.; format: functional; outline: as §4
Rattus norvegicus [21] = species on record: Rattus norvegicus; experiment: Tested in vitro for N-nitrosodimethylamine (NDMA) demethylase activity at 0.1 mM for 0 mM concentration of formaldehyde; format: functional; outline: as §3
Rattus norvegicus [22] = experiment: Tested for area under the curve (AUC) after intravenous bolus administration of 100 mg/kg in rat 2; format: ADME, organism-based; parameters: dose 100 mg/kg, route intravenous; conditions: in vivo; outline: as §1
Rattus norvegicus [23] = experiment: Tested for steady state volume of distribution (Vss) after intravenous bolus administration of 100 mg/kg in rat 2; format: ADME, organism-based; parameters: dose 100 mg/kg, route intravenous; conditions: in vivo; outline: as §1
Rattus norvegicus [24] = experiment: Tested for cumulative urinary excretion following intravenous bolus dose of 100 mg/kg in rat at 8-24 h was recovered; format: functional, Urine; outline: as §2
[25] = Tested for half life gamma after intravenous bolus administration of 100 mg/kg in rat 2; format: ADME, organism-based; parameters: dose 100 mg/kg, route intravenous; conditions: in vivo, read-out: T1/2 gamma; outline: as §1
Rattus norvegicus [26] = species on record: Rattus norvegicus; experiment: Tested in vitro for N-nitrosodimethylamine (NDMA) demethylase activity at 0.1 mM for 2 mM concentration of acetaldehyde; format: functional; outline: as §3
Rattus norvegicus [27] = experiment: Tested for half life beta after intravenous bolus administration of 100 mg/kg in rat 1; format: ADME, organism-based; parameters: dose 100 mg/kg, route intravenous; conditions: in vivo; outline: as §1
Rattus norvegicus [28] = species on record: Rattus norvegicus; experiment: Tested in vitro for N-nitrosodimethylamine (NDMA) demethylase activity at 2 mM for 20 mM concentration of formaldehyde; format: functional; outline: as §3
Rattus norvegicus [29] = experiment: Tested for total body clearance (CL) after intravenous bolus administration of 100 mg/kg in rat 2; format: ADME, organism-based; parameters: dose 100 mg/kg, route intravenous; conditions: in vivo; outline: as §1
Rattus norvegicus [30] = species on record: Rattus norvegicus; experiment: Tested in vitro for N-nitrosodimethylamine (NDMA) demethylase activity at 2 mM for 0 mM concentration of formaldehyde; format: functional; outline: as §3
Rattus norvegicus [31] = experiment: Tested ex vivo for analysis of DNA single-strand breaks in primary rat hepatocyte by oral treatment of NaCl during first gavage; format: functional; outline: as §4
Rattus norvegicus [32] = experiment: Tested for cumulative urinary excretion following intraperitoneal dose of 100 mg/kg in rat at 0-8 h; format: functional, Urine; outline: as §2
Rattus norvegicus [33] = experiment: Tested for total body clearance (CL) after intravenous bolus administration of 100 mg/kg in rat 1; format: ADME, organism-based; parameters: dose 100 mg/kg, route intravenous; conditions: in vivo; outline: as §1
[34] = Tested for half -life alpha after intravenous bolus administration of 100 mg/kg in rat 2; format: ADME, organism-based; parameters: dose 100 mg/kg, route intravenous; conditions: in vivo, read-out: T1/2 alpha; outline: as §1
[35] = Tested for the half life period in alpha glucosidase at pH of 7.4; 9-18 days; format: ADME; conditions: pH 7.4
Rattus norvegicus [36] = species on record: Rattus norvegicus; experiment: Tested in vitro for N-nitrosodimethylamine (NDMA) demethylase activity at 2 mM for 2 mM concentration of formaldehyde; format: functional; outline: as §3
Rattus norvegicus [37] = experiment: Tested for cumulative urinary excretion following intraperitoneal dose of 100 mg/kg in rat at 8-24 hr was recovered; format: functional, Urine; outline: as §2
Rattus norvegicus [38] = experiment: Tested for area under the curve (AUC) after intravenous bolus administration of 100 mg/kg in rat 1; format: ADME, organism-based; parameters: dose 100 mg/kg, route intravenous; conditions: in vivo; outline: as §1
Rattus norvegicus [39] = species on record: Rattus norvegicus; experiment: Tested in vitro for N-nitrosodimethylamine (NDMA) demethylase activity at 0.5 mM for 2 mM concentration of acetaldehyde; format: functional; outline: as §3
Rattus norvegicus [40] = experiment: Tested for cumulative urinary excretion following intraperitoneal dose of 100 mg/kg in rat at 8-24 h; format: functional, Urine; outline: as §2
Rattus norvegicus [41] = species on record: Rattus norvegicus; experiment: Tested in vitro for N-nitrosodimethylamine (NDMA) demethylase activity at 1 mM for 2 mM concentration of acetaldehyde; format: functional; outline: as §3
Rattus norvegicus [42] = species on record: Rattus norvegicus; experiment: Tested in vitro for N-nitrosodimethylamine (NDMA) demethylase activity at 1 mM for 2 mM concentration of formaldehyde; format: functional; outline: as §3
[43] = Tested for the half life period in phosphate buffer at pH of 7.4; Stable; format: ADME; conditions: pH 7.4
Rattus norvegicus [44] = experiment: Tested for cumulative urinary excretion following intravenous bolus dose of 100 mg/kg in rat at 0-8 hr was recovered; format: functional, Urine; outline: as §2
Rattus norvegicus [45] = species on record: Rattus norvegicus; experiment: Tested in vitro for N-nitrosodimethylamine (NDMA) demethylase activity at 2 mM for 5 mM concentration of formaldehyde; format: functional; outline: as §3
[46] = Tested for half life gamma after intravenous bolus administration of 100 mg/kg in rat 1; format: ADME, organism-based; parameters: dose 100 mg/kg, route intravenous; conditions: in vivo, read-out: T1/2 gamma; outline: as §1

SMILES: CCN(CC)C(=S)SC1OC(CO)C(O)C(O)C1O (stereo not given)
- Vss (Rattus norvegicus [1]): 0.1526 L/kg
- half-life [2]: 23.6 min
- Excretion (Rattus norvegicus [3]): 1.5 % of dose
- Formaldehyde (Rattus norvegicus [4]): 9 nM (mg of protein)-1
- Excretion (Rattus norvegicus [5]): 34.5 % of dose
- Acetaldehyde (Rattus norvegicus [6]): 0 nM (mg of protein)-1
- Excretion (Rattus norvegicus [7]): 21 % of dose
- MRT (Rattus norvegicus [8]): 59.8 min
- Acetaldehyde (Rattus norvegicus [9]): 25.9 nM (mg of protein)-1
- Acetaldehyde (Rattus norvegicus [10]): 0 nM (mg of protein)-1
- half-life [11]: 3.7 min
- MRT (Rattus norvegicus [12]): 43.8 min
- Body weight (Rattus norvegicus [13]): 150 g
- half-life [14]: 144 h
- DNA on filter (Rattus norvegicus [15]): 77
- Viability (Rattus norvegicus [15]): 106%
- DNA on filter (Rattus norvegicus [16]): 74
- Viability (Rattus norvegicus [16]): 92%
- Acetaldehyde (Rattus norvegicus [17]): 13.8 nM (mg of protein)-1 and 31.5 nM (mg of protein)-1
- Body weight (Rattus norvegicus [18]): 140 g
- Formaldehyde (Rattus norvegicus [19]): 1.2 nM (mg of protein)-1
- DNA on filter (Rattus norvegicus [20]): 58
- Viability (Rattus norvegicus [20]): 100%
- Formaldehyde (Rattus norvegicus [21]): 4.6 nM (mg of protein)-1
- AUC (Rattus norvegicus [22]): 11.4 uM min l-1
- Vss (Rattus norvegicus [23]): 0.1848 L/kg
- Excretion (Rattus norvegicus [24]): 1.2 % of dose
- half-life [25]: 129 min
- Acetaldehyde (Rattus norvegicus [26]): 10.9 nM (mg of protein)-1
- T1/2 beta (Rattus norvegicus [27]): 19.3 min
- Formaldehyde (Rattus norvegicus [28]): 1.5 nM (mg of protein)-1
- Clearance (Rattus norvegicus [29]): 42.1 mL/min/kg
- Formaldehyde (Rattus norvegicus [30]): 15 nM (mg of protein)-1
- DNA on filter (Rattus norvegicus [31]): 60
- Viability (Rattus norvegicus [31]): 82%
- Excretion (Rattus norvegicus [32]): 31.2 % of dose
- Clearance (Rattus norvegicus [33]): 25.5 mL/min/kg
- half-life [34]: 5.2 min
- half-life [35]: 216 h
- Formaldehyde (Rattus norvegicus [36]): 14.7 nM (mg of protein)-1
- Excretion (Rattus norvegicus [37]): 1 % of dose
- AUC (Rattus norvegicus [38]): 17.6 uM min l-1
- Acetaldehyde (Rattus norvegicus [39]): 8.5 nM (mg of protein)-1
- Excretion (Rattus norvegicus [40]): 2.2 % of dose
- Acetaldehyde (Rattus norvegicus [41]): 4.3 nM (mg of protein)-1
- Formaldehyde (Rattus norvegicus [42]): 6.2 nM (mg of protein)-1
- T1/2 [43]: Stable
- Excretion (Rattus norvegicus [44]): 13.1 % of dose
- Formaldehyde (Rattus norvegicus [45]): 11.9 nM (mg of protein)-1
- half-life [46]: 88.8 min
